We go through eight molecules from ChEMBL document CHEMBL3286368, “Delayed and Prolonged Histone Hyperacetylation with a Selective HDAC1/HDAC2 Inhibitor” (ACS Med Chem Lett, 2014).

For one data set, the system named is HCT-116. The data set is described as follows: cells. As to conditions: Homo sapiens, HCT-116, 72 h. In kind it is functional, Homo sapiens.
Another data set deals with Histone deacetylase 1 (Homo sapiens, UniProt Q13547). In kind it is cell-based, HEK293F.
The target in data set [1] is Voltage-gated inwardly rectifying potassium channel KCNH2 (Homo sapiens, UniProt Q12809). The data set is described as follows: Binding affinity to human ERG.
Voltage-gated inwardly rectifying potassium channel KCNH2, sequence (Q12809 whole entry): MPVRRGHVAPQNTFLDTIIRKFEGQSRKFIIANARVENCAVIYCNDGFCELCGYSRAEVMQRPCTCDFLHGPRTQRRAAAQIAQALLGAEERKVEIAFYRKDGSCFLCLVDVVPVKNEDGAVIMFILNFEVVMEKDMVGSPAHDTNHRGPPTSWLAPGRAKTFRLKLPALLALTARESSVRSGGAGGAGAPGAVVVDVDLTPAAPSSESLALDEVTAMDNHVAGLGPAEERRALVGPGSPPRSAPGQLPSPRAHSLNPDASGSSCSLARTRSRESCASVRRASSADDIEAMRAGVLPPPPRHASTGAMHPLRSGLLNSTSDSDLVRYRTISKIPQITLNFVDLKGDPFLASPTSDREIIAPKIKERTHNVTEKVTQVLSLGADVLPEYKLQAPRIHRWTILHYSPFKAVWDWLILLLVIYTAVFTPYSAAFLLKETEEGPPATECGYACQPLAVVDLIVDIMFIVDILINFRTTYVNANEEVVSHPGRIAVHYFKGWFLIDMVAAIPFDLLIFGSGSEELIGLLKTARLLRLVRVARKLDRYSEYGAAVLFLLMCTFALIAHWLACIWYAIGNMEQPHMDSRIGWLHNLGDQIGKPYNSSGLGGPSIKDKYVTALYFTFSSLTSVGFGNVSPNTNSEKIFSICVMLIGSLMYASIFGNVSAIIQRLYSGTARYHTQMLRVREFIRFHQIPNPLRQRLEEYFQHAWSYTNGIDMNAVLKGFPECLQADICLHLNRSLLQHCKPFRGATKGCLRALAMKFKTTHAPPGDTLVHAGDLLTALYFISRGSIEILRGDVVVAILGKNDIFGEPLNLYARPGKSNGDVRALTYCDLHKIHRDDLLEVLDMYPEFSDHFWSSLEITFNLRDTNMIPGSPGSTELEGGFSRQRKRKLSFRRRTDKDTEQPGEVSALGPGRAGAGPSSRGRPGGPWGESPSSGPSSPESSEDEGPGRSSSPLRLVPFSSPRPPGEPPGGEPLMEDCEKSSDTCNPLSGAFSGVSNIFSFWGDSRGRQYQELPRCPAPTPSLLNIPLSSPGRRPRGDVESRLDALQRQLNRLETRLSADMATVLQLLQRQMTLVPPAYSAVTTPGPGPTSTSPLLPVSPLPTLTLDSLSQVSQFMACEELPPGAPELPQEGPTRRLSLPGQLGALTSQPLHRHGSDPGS
A short description of data set [2]: Solubility of the compound. In kind it is physicochemical. An outline of the steps:
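Solubility determined on the bis-HCl salt, reported in mg/mL.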

One may read the GI50 as the concentration at which growth is held to half of that of the control. A low value points to greater sensitivity of the cells. Usually IC50 stands for the midpoint of a concentration-inhibition curve. A low value points to greater potency. One may read the Ki as a dissociation constant, usually derived from enzyme kinetics or from competition with a known ligand. Low readings indicate a stronger hold on the target, high ones a looser hold on the target. The solubility is how much of the substance goes into solution per volume. The low end stands for a poorly soluble substance, the high end for a readily soluble substance.

Structures are written as SMILES.

Histone deacetylase 1, sequence (Q13547 whole entry): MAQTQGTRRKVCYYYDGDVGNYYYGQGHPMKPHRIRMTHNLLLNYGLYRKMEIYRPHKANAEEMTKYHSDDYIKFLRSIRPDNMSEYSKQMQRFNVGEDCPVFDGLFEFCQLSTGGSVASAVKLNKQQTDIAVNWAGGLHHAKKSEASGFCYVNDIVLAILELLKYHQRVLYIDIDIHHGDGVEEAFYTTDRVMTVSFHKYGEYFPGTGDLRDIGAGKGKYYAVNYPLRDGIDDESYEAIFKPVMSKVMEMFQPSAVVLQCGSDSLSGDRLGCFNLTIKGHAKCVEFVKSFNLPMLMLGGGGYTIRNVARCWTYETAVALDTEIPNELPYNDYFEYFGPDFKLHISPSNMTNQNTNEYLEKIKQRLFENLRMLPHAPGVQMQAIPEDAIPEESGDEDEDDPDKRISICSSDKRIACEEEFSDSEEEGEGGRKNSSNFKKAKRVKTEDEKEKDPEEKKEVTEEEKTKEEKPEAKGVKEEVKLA

Turning to `Nc1ccc(-c2ccc(F)cc2)cc1NC(=O)c1ccc(N2CCC3(CC2)CNC(=O)O3)nc1`, in the data set with HCT-116, the GI50 worked out at 710 nM. At Histone deacetylase 1, this molecule returned an IC50 of 20 nM. The molecule also came in with an inhibitory constant (Ki) in data set [1] of 620 nM.
In the data set with HCT-116, `Nc1ccc(-c2ccccc2)cc1NC(=O)c1ccc(N2CCC3(CC2)CNC(=O)O3)nc1` yielded a 50% growth inhibitory concentration (GI50) of 490 nM. The midpoint of inhibition on Histone deacetylase 1, the IC50, lay at 17 nM. In data set [1], the inhibitory constant (Ki) turned out to be 3400 nM.
With `Nc1ccc(-c2ccsc2)cc1NC(=O)c1ccc(N2CCC3(CC2)CNC(=O)O3)nc1`, the GI50 in the data set on HCT-116 amounted to 270 nM. This molecule also gave an IC50 on Histone deacetylase 1 of 11 nM. In data set [1], this molecule displayed a Ki greater than 30000 nM.
In the same order, the values of `Cc1csc(-c2ccc(N)c(NC(=O)c3ccc(N4CCC5(CC4)CNC(=O)O5)nc3)c2)c1` are 890 nM, 14 nM and 2000 nM.
On to `Cl.Nc1ccc(-c2cccs2)cc1NC(=O)c1ccc(N2CCC3(CC2)CNC(=O)O3)nc1`, for which, in data set [2], the solubility was 1300 µg/mL.
`Cn1cc(-c2ccc(N)c(NC(=O)c3ccc(N4CCC5(CC4)CNC(=O)O5)nc3)c2)cn1` came in with a GI50 with HCT-116 of 2120 nM. For the same molecule, half-maximal inhibition against Histone deacetylase 1 (IC50) was put at 18 nM. The Ki in data set [1] was greater than 10000 nM.
In the same order, the values of `Nc1ccccc1NC(=O)c1ccc(N2CCC3(CC2)CNC(=O)O3)nc1` are 5080 nM, 580 nM and greater than 10000 nM.
For `Cn1cnc(-c2ccc(N)c(NC(=O)c3ccc(N4CCC5(CC4)CNC(=O)O5)nc3)c2)c1`, in that order: 4650 nM, 51 nM and greater than 10000 nM.
